According to article PMC8830364 (Bioorganic & medicinal chemistry letters, 2021):

Legend:
[1] = Chemical stability in human plasma; assay type: in vitro ADME; settings: pooled human plasma, 37 °C; for Stability in human plasma (in words): 2.5 μM, 0, 30, 60, 120 min; for Half time in human plasma: 2.5 μM, 0-120 min
Method in brief: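 Test compound at 2.5 μM (below its K_M) incubated in pooled plasma from healthy volunteers at 37 °C, in triplicate, sampled at 0, 30, 60 and 120 min. Remaining analyte was quantified by LC-MS/MS in MRM mode. Degradation was treated as first-order: the slope of ln(concentration) versus time gave the rate constant k, from which t1/2 was calculated.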

[2] = target: T1, Human neutrophil elastase (HNE) (Homo sapiens, UniProt P08246); experiment: HNE inhibitory activity; assay type: biochemical; settings: for HNE inhibitory activity (in words): as described
T1 sequence (P08246 30-267): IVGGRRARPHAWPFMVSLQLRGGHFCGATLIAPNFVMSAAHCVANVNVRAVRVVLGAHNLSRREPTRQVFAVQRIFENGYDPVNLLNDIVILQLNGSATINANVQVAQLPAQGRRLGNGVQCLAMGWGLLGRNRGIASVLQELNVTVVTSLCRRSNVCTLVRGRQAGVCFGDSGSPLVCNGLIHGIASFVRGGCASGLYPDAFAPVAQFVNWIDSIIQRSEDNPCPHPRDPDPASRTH

[3] = Stability in aqueous buffer; assay type: physicochemical; settings: for half-life: Half-life (t1/2) for the spontaneous hydrolysis

SMILES | Ki [2] [µM] | HNE inhibitory activity (in words) [2] | other results
Cc1cccc(C(=O)n2cc3c(n2)CCCC3=O)c1 [Compound 6a] | – | – | Stability in human plasma (in words) [1]: rapid degradation rate; Half time in human plasma [1]: ~6 min
O=C1CCCc2nn(-c3cccc(C(F)(F)F)c3)cc21 [Compound 6c] | > 50 | complete inactivity | –
O=C1CCCc2nn(Cc3cccc(C(F)(F)F)c3)cc21 [Compound 6d] | > 50 | complete inactivity | Stability in human plasma (in words) [1]: maintained their spiked concentration for all of the incubation times
O=C1CCCc2nn(Cc3ccccc3)cc21 [Compound 6e] | > 50 | complete inactivity | –
CC(C)(C)OC(=O)N1CCN(C(=O)Cn2cc3c(n2)CCCC3=O)CC1 [Compound 6g] | > 50 | – | –
O=C1CCCc2nn(CC(=O)N3CCNCC3)cc21 [Compound 6h] | > 50 | – | –
Cc1cccc(C(=O)n2ncc3c2CCCC3=O)c1 [Compound 7a] | – | – | Stability in human plasma (in words) [1]: rapid degradation rate; Half time in human plasma [1]: ~6 min
O=C1CCCc2c1cnn2-c1cccc(C(F)(F)F)c1 [Compound 7c] | > 50 | complete inactivity | –
O=C1CCCc2c1cnn2Cc1cccc(C(F)(F)F)c1 [Compound 7d] | > 50 | complete inactivity | Stability in human plasma (in words) [1]: maintained their spiked concentration for all of the incubation times
O=C1CCCc2c1cnn2Cc1ccccc1 [Compound 7e] | > 50 | complete inactivity | –
CC(C)(C)OC(=O)N1CCN(C(=O)Cn2ncc3c2CCCC3=O)CC1 [Compound 7g] | > 50 | – | –
O=C(C1CC1)n1cc2c(n1)CCC(Br)(Br)C2=O [Compound 9b, 5,5-dibromo-2-(cyclopropanecarbonyl)-2,5,6,7-tetrahydro-4H-indazol-4-one] | – | – | half-life [3]: 235 ± 18.2 min
CC(C)(C)OC(=O)n1cc2c(n1)CCC(Br)C2=O (stereo not drawn) [Compound 9e] | > 50 | low active or devoid of HNE inhibitory activity | –
O=C1c2cn(CC(=O)N3CCN(c4ccccc4)CC3)nc2CCC1Br (stereo not drawn) [Compound 9f] | > 50 | low active or devoid of HNE inhibitory activity | –
O=C1c2cnn(C(=O)C3CC3)c2CCC1Br (stereo not drawn) [Compound 10a] | – | – | Half-life (t1/2) for the spontaneous hydrolysis [3]: 38.7 ± 4.1 min; half-life [3]: 53.9 min
O=C1c2cnn(CC(=O)N3CCN(c4ccccc4)CC3)c2CCC1Br (stereo not drawn) [Compound 10d] | > 50 | low active or devoid of HNE inhibitory activity | –
O=C(C1CC1)N(C(=O)C1CC1)C1CCCc2c1cnn2-c1ccccc1 (stereo not drawn) [Compound 14a] | > 50 | – | –
O=C(NC1CCCc2c1cnn2-c1ccccc1)C1CC1 (stereo not drawn) [Compound 14b] | > 50 | – | –
Cc1cccc(C(=O)NC2CCCc3c2cnn3-c2ccccc2)c1 (stereo not drawn) [Compound 14c] | > 50 | – | –
